For assay [1], the species on record is Rattus norvegicus. The experiment in a line: Inhibition of U-46619 (3x10E-8 M) induced contraction in rat thoracic aorta. Type of assay: functional, organism-based. The procedure, abridged:
(§1)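 Aortic rings were held under 1.0 g resting tension and gassed with 95% O₂/5% CO₂. After 1 h equilibration, 3×10⁻⁸ M U-46619 was added; once tension stabilised, compound was added cumulatively. The concentration giving 50% relaxation of the maximal U-46619 tension was derived by regression. Values are mean ± SEM from three dose groups of four preparations.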

For assay [2], the species on record is Oryctolagus cuniculus. Kind of assay: Compound was tested for agonist activity on rabbit PRP. Type of assay: functional. A digest of the protocol:
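Rabbit platelet-rich plasma was exposed to compound alone at 10⁻⁴ M to test for partial agonism. Response is expressed relative to the response to 0.1 μM U-46619, which is set at 100.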

Assay [3] deals with Thromboxane A2 receptor (Oryctolagus cuniculus). Kind of assay: Selectivity index for the TXA2 t-receptor was the difference between the IC50 values in the aggregation and contraction assay.
Assay [4] is filed under the species Oryctolagus cuniculus. The experiment in a line: Compound was tested for agonist activity on rabbit aorta. It counts as functional. The procedure, abridged:
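Rabbit aortic strips were exposed to compound alone at 10⁻⁵ M to test for partial agonism. Tension is expressed relative to the response to 40 mM KCl, which is set at 100.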

A short description of assay [5]: Selectivity index for the difference between the IC50 values in the aggregation and contraction assay. It counts as functional. The procedure, abridged: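 Index compares IC₅₀ values from U-46619-induced rabbit aorta contraction with those from rabbit platelet-rich plasma aggregation. For aggregation, citrated carotid blood from male New Zealand rabbits (2.0–2.5 kg) gave PRP. PRP was pre-warmed 2 min at 37 °C, given compound for 2 min, then U-46619, with turbidimetric read-out. Each IC₅₀ is mean ± SEM by regression, from three dose groups of four preparations.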

The species named for assay [6] is Homo sapiens. The experiment in a line: Effect on TXB2 formation of human platelets. It counts as functional, organism-based. A digest of the protocol: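 Washed human platelets were sonicated in 50 mM phosphate buffer (pH 7.4) with 1 mM EDTA. They were preincubated with compound and 1 mM GSH for 5 min at 37 °C, then given [1-¹⁴C]arachidonic acid for 5 min. Eicosanoids were extracted and separated by TLC, and TXB₂ radioactivity was counted. IC₅₀ was derived by regression.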

Assay [7] is filed under the species Rattus norvegicus. Kind of assay: Compound was tested for the inhibition U-46619 (3 x10 E -8 M) induced contraction against in rat thoracic aorta. Type of assay: functional, organism-based. The procedure, abridged: as §1
For assay [8], the species on record is Oryctolagus cuniculus. The experiment in a line: Displacement of specific binding of [3H]SQ-29,548 to rabbit gel-filtered platelets. It counts as functional.
Setting [9] is: Rattus norvegicus, Thoracic aorta.

Where only a bound is given, the exact number is not on record here.

The term IC50 denotes the concentration at which inhibition is half-maximal. A lower IC50 goes with higher potency. In turn, `CCc1cc(S(=O)(=O)NCCc2ccc(OCC(=O)O)cc2)c2cc(C(C)C)ccc(OC)c1-2` came in with an IC50 in assay [1] (setting [9]) of 120 µM.

Take `CC(C)c1ccc2c(CCCCNS(=O)(=O)c3ccccc3)cc(S(=O)(=O)[O-])c-2cc1.[Na+]`: the Agonist activity in assay [2] and in assay [4] was 0 each time. This compound also yielded an IC50 in assay [1] (setting [9]) of 0.017 µM. Also, the Selectivity index in assay [3] was more than 91.

The compound `CC(C)c1ccc2c(CCCCCNS(=O)(=O)c3ccccc3)cc(C(=O)O)c-2cc1` gave an IC50 in assay [1] (setting [9]) of 0.12 µM. This counts as sub-micromolar.

As for `O=C(O)COc1ccc(CCNS(=O)(=O)c2ccccc2)cc1` [SULOTROBAN], in assay [1] (setting [9]), it took 1.5 µM to reach half-maximal inhibition (IC50). For the same compound, in assay [5], the Selectivity index was 5.

With `CC(C)c1cccc2c(CCCCCCCNS(=O)(=O)c3ccccc3)cc(C(=O)O)c-2c1`, in assay [1] (setting [9]), the IC50 worked out at 0.93 µM.

Compound `O=C(O)c1cc(CCCNS(=O)(=O)c2ccccc2)c2cccccc1-2` came in with an IC50 in assay [1] (setting [9]) of 4.8 µM. This IC50 is about 5.2-fold higher than that of the compound before.

Regarding `CC(C)c1ccc2c(CCCCNS(=O)(=O)c3ccccc3)cc(CC(=O)O)c-2cc1`, 0.3 µM corresponded to half-maximal inhibition in assay [1] (setting [9]) (IC50).

`CCCc1cc(S(=O)(=O)NCCc2ccc(OCC(=O)O)cc2)c2cccccc1-2` gave an IC50 in assay [1] (setting [9]) of 77 µM.

Compound `CC(C)c1cccc2c(CCCNS(=O)(=O)c3ccccc3)cc(C(=O)O)c-2c1` displayed an IC50 in assay [1] (setting [9]) of 7.4 µM.

On to `O=C(O)c1cc(CCCCCCCNS(=O)(=O)c2ccccc2)c2cccccc1-2`, for which the IC50 in assay [1] (setting [9]) came to 0.018 µM. This IC50 lies about 410-fold lower than the previous one.

In the case of `O=C(O)c1cc(CCCCCNS(=O)(=O)c2ccccc2)c2cccccc1-2`, the IC50 in assay [1] (setting [9]) was determined as 0.84 µM. Against the preceding compound, the IC50 is about 47-fold higher.

Consider `CC(C)c1ccc2c(CC/C=C/CCNS(=O)(=O)c3ccccc3)cc(C(=O)O)c-2cc1` (stereo in doubt; 39), for which the concentration for half-maximal inhibition (IC50) in assay [1] came out at 0.052 µM. This counts as double-digit nanomolar.

In assay [1] (setting [9]), `CC(C)c1cccc2c(CCCCNS(=O)(=O)c3ccccc3)cc(C(=O)O)c-2c1` displayed a half-inhibitory concentration (IC50) of 3.1 µM.

Take `CCc1cc(S(=O)(=O)NCCc2ccc(OCC(=O)O)cc2)c2ccc(C(C)C)ccc1-2`: the IC50 in assay [1] (setting [9]) was found to be 65 µM.

In assay [1] (setting [9]), `CC(C)c1ccc2c(CCCCNS(=O)(=O)c3ccc(F)cc3)cc(C(=O)O)c-2cc1` yielded an IC50 of 1.1 µM.

`CC(C)c1ccc2c(CC/C=C/CCNS(=O)(=O)c3ccccc3)cc(C(=O)O)c-2cc1` (stereo in doubt; 40) gave an IC50 in assay [1] of 0.46 µM.

Compound `CC(C)c1ccc2c(C(C)C)cc(S(=O)(=O)NCCc3ccc(OCC(=O)O)cc3)c-2cc1` displayed an IC50 in assay [1] (setting [9]) of 25 µM.

`CC(C)c1cc(S(=O)(=O)NCCc2ccc(OCC(=O)O)cc2)c2cccccc1-2`: the IC50 in assay [1] (setting [9]) is 160 µM.

In assay [1] (setting [9]), `CC(C)c1cccc2c(CCCCCCNS(=O)(=O)c3ccccc3)cc(C(=O)O)c-2c1` showed an IC50 of 0.92 µM.

For `CC(C)c1cccc2c(CCNS(=O)(=O)c3ccccc3)cc(C(=O)O)c-2c1`, the IC50 in assay [1] (setting [9]) was found to be 15 µM.

Take `COc1ccc(S(=O)(=O)NCCCCc2cc(S(=O)(=O)[O-])c3ccc(C(C)C)ccc2-3)cc1.[Na+]`: the Agonist activity in assay [2] and in assay [4] was 0 each time. For the same compound, the Selectivity index in assay [3] is 660. Besides, the IC50 is more than 100 µM in assay [6] and 0.0032 µM in assay [7].

In assay [1] (setting [9]), `CC(C)c1ccc2c(CCCCNS(=O)(=O)c3ccccc3)cc(C(=O)O)c-2cc1` came in with an IC50 of 0.07 µM. In assay [5], this compound yielded a Selectivity index of more than 63.

The compound `CC(C)c1cccc2c(CCCCCNS(=O)(=O)c3ccccc3)cc(C(=O)O)c-2c1` showed an IC50 in assay [1] (setting [9]) of 2.6 µM.

In the case of `CC(C)c1ccc2c(CCCCCCCNS(=O)(=O)c3ccccc3)cc(C(=O)O)c-2cc1`, the IC50 in assay [1] (setting [9]) stood at 0.12 µM.

As for `CCc1cc(S(=O)(=O)NCCc2ccc(OCC(=O)O)cc2)c2cccccc1-2`, in assay [1] (setting [9]), it took 56 µM to reach half-maximal inhibition (IC50). Compared with the last compound, the IC50 is about 470-fold higher.

Consider `Cc1cc(S(=O)(=O)NCCc2ccc(OCC(=O)O)cc2)c2ccc(C(C)C)ccc1-2`, for which the midpoint of inhibition in assay [1] (setting [9]), the IC50, lay at 84 µM. Compared with the last compound, the IC50 is about 1.5-fold higher.

`O=C(O)c1cc(CCCCCCCCNS(=O)(=O)c2ccccc2)c2cccccc1-2` had an IC50 in assay [1] (setting [9]) of 0.038 µM.

Turning to `CC(C)c1ccc2c(/C=C/C(=O)O)cc(CCCCNS(=O)(=O)c3ccccc3)c-2cc1`, the IC50 in assay [1] (setting [9]) came to 21 µM.

Compound `O=C(O)c1cc(CCCCNS(=O)(=O)c2ccccc2)c2cccccc1-2` had an IC50 in assay [1] (setting [9]) of 0.57 µM.

`O=C(O)c1cc(CCCCCCNS(=O)(=O)c2ccccc2)c2cccccc1-2`: in assay [1] (setting [9]), the IC50 was 0.14 µM. Against the preceding compound, the IC50 is about 4.1-fold lower.

`CC(C)c1ccc2c(CCNS(=O)(=O)c3ccccc3)cc(C(=O)O)c-2cc1` had a half-inhibitory concentration (IC50) in assay [1] (setting [9]) of 60 µM.

Take `CCc1cc(S(=O)(=O)NCCc2ccc(OCC(=O)O)cc2)c2ccccc(OC)c1-2`: 110 µM corresponded to half-maximal inhibition in assay [1] (setting [9]) (IC50).

In turn, `CCc1cc(S(=O)(=O)NCCc2ccc(OCC(=O)O)cc2)c2cc(C(C)C)cccc1-2` returned a 50% inhibitory concentration (IC50) in assay [1] (setting [9]) of 56 µM.

Compound `CC(C)c1ccc2c(CCCNS(=O)(=O)c3ccccc3)cc(C(=O)O)c-2cc1` had an IC50 in assay [1] (setting [9]) of 4.8 µM.

Compound `CCCc1cc(S(=O)(=O)NCCc2ccc(OCC(=O)O)cc2)c2ccc(C(C)C)ccc1-2` yielded an IC50 in assay [1] (setting [9]) of 50 µM.

In the case of `Cc1cc(S(=O)(=O)NCCc2ccc(OCC(=O)O)cc2)c2cc(C(C)C)cccc1-2`, half-maximal inhibition in assay [1] (setting [9]) (IC50) required 120 µM.

With `COc1ccccc2c(S(=O)(=O)NCCc3ccc(OCC(=O)O)cc3)cc(C)c1-2`, half-maximal inhibition in assay [1] (setting [9]) (IC50) was put at 190 µM.

In turn, `CC(C)c1ccc2c(CCCCNS(=O)(=O)c3ccc(Cl)cc3)cc(C(=O)O)c-2cc1` yielded a half-inhibitory concentration (IC50) in assay [1] (setting [9]) of 0.0053 µM. Moreover, the Selectivity index in assay [5] is more than 667.

Consider `CC(C)c1ccc2c(CCCCNS(=O)(=O)c3ccc(Cl)cc3)cc(S(=O)(=O)[O-])c-2cc1.[Na+]`, for which the Agonist activity in assay [2] and in assay [4] was 0 each time. Moreover, the IC50 in assay [1] (setting [9]) is 0.0009 µM; in assay [8], 0.014 µM; in assay [6] it was more than 100 µM. In addition, the Selectivity index in assay [3] was found to be 378.

Regarding `CC(C)c1ccc2c(CCCCNS(=O)(=O)c3cccc(C(F)(F)F)c3)cc(C(=O)O)c-2cc1`, the half-inhibitory concentration (IC50) in assay [1] (setting [9]) came to 1.6 µM.

As for `O=C(O)c1cc(CCNS(=O)(=O)c2ccccc2)c2cccccc1-2`, the IC50 in assay [1] (setting [9]) turned out to be 21 µM.

In the case of `CCCCc1cc(S(=O)(=O)NCCc2ccc(OCC(=O)O)cc2)c2ccc(C(C)C)ccc1-2`, the IC50 in assay [1] (setting [9]) was found to be 19 µM. This IC50 and that of the compound before are within 1.5-fold of each other.

For the compound `CCCCc1cc(S(=O)(=O)NCCc2ccc(OCC(=O)O)cc2)c2cc(C(C)C)cccc1-2`, in assay [1] (setting [9]), 32 µM corresponded to half-maximal inhibition (IC50).

In assay [1] (setting [9]), `CCCCc1cc(S(=O)(=O)NCCc2ccc(OCC(=O)O)cc2)c2cccccc1-2` returned a half-maximal inhibitory concentration (IC50) of 55 µM.

As for `COc1ccc(S(=O)(=O)NCCCCc2cc(C(=O)O)c3ccc(C(C)C)ccc2-3)cc1`, the Agonist activity in assay [2] and in assay [4] was 0 in each case. In addition, in assay [1] (setting [9]), the IC50 is 0.16 µM. The same compound yielded a Selectivity index in assay [3] of more than 233.

The compound `CC(C)c1ccc2c(C(=O)O)cc(-c3cccc(CCNS(=O)(=O)c4ccccc4)c3)c-2cc1` showed an IC50 in assay [1] (setting [9]) of 0.14 µM. This lies in the sub-micromolar range.

Take `CCCc1cc(S(=O)(=O)NCCc2ccc(OCC(=O)O)cc2)c2cc(C(C)C)cccc1-2`: half-maximal inhibition in assay [1] (setting [9]) (IC50) required 45 µM.

As to `Cc1cc(S(=O)(=O)NCCc2ccc(OCC(=O)O)cc2)c2cccccc1-2`, the IC50 in assay [1] (setting [9]) was found to be 190 µM.

The record behind these values is ChEMBL document CHEMBL1126624, “Design, synthesis, and pharmacology of 3-substituted sodium azulene-1-sulfonates and related compounds: non-prostanoid thromboxane A2 receptor antagonists” (J Med Chem, 1993).
